An excerpt weighted towards active compounds, which were near 3.4% of everything screened.
MEKK2 mut-MEK5: signal of MEK5 binding to mutant human MEKK2 PB1 domain. bead flow cytometry, Alexa488-MEK5 binding to MEKK2 mutant. percent response, % at 10 µM. 290,000 compounds, 0.35% hits. AID 1530; in the data active = percent response above about 24%, passing the limit was not always enough
VIM-2 inhibitor: inhibitors of Pseudomonas aeruginosa VIM-2 metallo-beta-lactamase; inhibition, % at 5.6 µM; purified VIM-2, nitrocefin hydrolysis, epi-absorbance fluorescence; 290,000 compounds, 0.89% hits; AID 1527;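 active = inhibition above the mean of all tested compounds plus 3 SD, cutoff set per screening run, cut at about 7.5% in these data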;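 also: red hydrolysis product quenches plate fluorescence so inhibitors raise well fluorescence; 0% = enzyme with DMSO and 100% = DMSO without enzyme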
MEKK2 WT-MEK5: raises or lowers MEK5 binding to wildtype human MEKK2 PB1 domain; Q9Y2U5; bead flow cytometry, Alexa488-MEK5 binding to MEKK2 WT; actives lie on both sides; binding response (% of control), % at 10 µM; 290,000 compounds, 1.1% hits; AID 1531; in the data active = binding response below about 67% or above about 130%
MEKK3 PB1 HTS: modulators (inhibitors or enhancers) of MEK5 binding to human MEKK3 PB1 domain | Q99759 | bead-based flow cytometry, Alexa488-MEK5 binding to MEKK3; actives lie on both sides; 0 = blocked by unlabeled MEK5, 100 = vehicle | binding response (% of control), % at 10 µM | 290,000 compounds, 1.4% hits | AID 1529;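 active = binding response more than 3 SD above or below the average of its plate-row segment, actives on both sides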;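 also: Alexa488 bead fluorescence after subtracting the streptavidin-only scavenger bead signal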
Target sequence (Q99759 whole entry, looked up, the tested form may be a part): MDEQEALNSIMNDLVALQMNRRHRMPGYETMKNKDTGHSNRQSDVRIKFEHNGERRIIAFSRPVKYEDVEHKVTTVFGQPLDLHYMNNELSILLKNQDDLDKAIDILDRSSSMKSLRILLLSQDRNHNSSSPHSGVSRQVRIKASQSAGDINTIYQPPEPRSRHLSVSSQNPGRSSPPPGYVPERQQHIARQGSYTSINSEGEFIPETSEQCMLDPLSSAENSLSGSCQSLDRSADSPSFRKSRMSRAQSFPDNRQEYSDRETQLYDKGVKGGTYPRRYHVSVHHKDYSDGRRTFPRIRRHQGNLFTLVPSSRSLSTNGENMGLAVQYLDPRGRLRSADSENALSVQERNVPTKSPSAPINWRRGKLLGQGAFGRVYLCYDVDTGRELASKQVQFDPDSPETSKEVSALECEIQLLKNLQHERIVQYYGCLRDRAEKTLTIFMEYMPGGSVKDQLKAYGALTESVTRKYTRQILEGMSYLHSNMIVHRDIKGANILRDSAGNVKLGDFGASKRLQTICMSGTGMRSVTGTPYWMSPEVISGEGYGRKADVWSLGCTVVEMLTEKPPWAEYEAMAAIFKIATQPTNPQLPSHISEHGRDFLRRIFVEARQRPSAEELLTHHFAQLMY
IMP-1 inhibitor: inhibitors of Pseudomonas aeruginosa IMP-1 metallo-beta-lactamase. purified IMP-1, nitrocefin hydrolysis, epi-absorbance fluorescence. inhibition, % at 5.6 µM. 290,000 compounds, 0.45% hits;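 active = inhibition above the mean plus 3 SD of all compounds in the same screening run, cut at about 4.5% in these data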;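 also: 0% = IMP-1 with DMSO and 100% = DMSO wells lacking enzyme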
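Material – recombinant IMP-1 enzyme, purified · Amount – IMP-1 0.2 nM before substrate addition · Medium – HEPES buffer pH 7.1 with ZnSO4 and Brij 35 · Timing – 25 °C, 15 min preincubation, 25 min reaction · Measured by – plate fluorescence quenching by hydrolysis product, ex 480/em 530 nm · Read-out – percent enzyme inhibition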
MEKK2wt confirm: raises or lowers MEK5 binding to wildtype human MEKK2, retest; binding response (% of control), % at 10 µM; bead flow cytometry, Alexa488-MEK5 binding to MEKK2 WT; actives lie on both sides; 5,900 compounds, 2.4% hits; shares compounds with MEKK3 PB1 HTS; in the data active = binding response below about 16% or above about 210%; inactive = in between
MEKK2mut-MEK5: signal of MEK5 binding to mutant human MEKK2, retest; 5,900 compounds, 2% hits; bead flow cytometry, Alexa488-MEK5 binding to MEKK2 mutant; percent response, % at 10 µM; shares compounds with MEKK3 PB1 HTS; in the data active = percent response mostly above about 71%, no sharp cut-off; inactive = mostly below about 38%;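 also: higher means compound restores mutant binding toward wildtype level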
MEKK3-MEK5 inh: confirmation of inhibitors of MEK5 binding to human MEKK3 | AID 1894 | 5,900 compounds, 1.8% hits | binding response (% of control), % at 10 µM | bead flow cytometry, Alexa488-MEK5 binding to MEKK3; active compounds read low | shares compounds with MEKK3 PB1 HTS;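 active = binding response below 72% of control, or above a set upper limit, though filed actives all read lower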;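 also: 100% = DMSO only wells and 0% = binding blocked by excess unlabeled MEK5; lower values mean stronger disruption of MEK5 binding to MEKK3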
Active calls of the source: *; nt = no result shown; [ ] = dose if it differs, or a comment.

SMILES	MEKK2 mut-MEK5	VIM-2 inhibitor	MEKK2 WT-MEK5	MEKK3 PB1 HTS	IMP-1 inhibitor	MEKK2wt confirm	MEKK2mut-MEK5	MEKK3-MEK5 inh
CCCCCc1cc(=O)oc2c(C(CCN3CCN(c4ccccc4)CC3)c3ccc4c(c3)OCO4)c(OC)cc(OC)c12 (configuration not stated)	9	nt	134	106	nt	nt	nt	nt
CCOc1cc(CNCc2ccccc2)ccc1OCc1ccc(Cl)cc1	22	-2	160*	99	1	170	36	105
Cc1ccc(NC(=O)CSc2ccc(-c3ccc4c(c3)OCO4)nn2)cc1F	0	0	101	132*	-1	107	10	109
O=C(CN1CCN(S(=O)(=O)c2ccccc2)CC1)Nc1cccc(C(F)(F)F)c1	4	0	100	102	-2	nt	nt	nt
O=C(NCc1ccccc1)C1=C[C@@H](c2csc3ccccc23)C[C@@H](OCc2ccc(CO)cc2)O1	-3	-2	101	97	-3	nt	nt	nt
COCCOC(=O)C1=C(C)NC(=S)NC1/C=C/c1ccccc1 (configuration not stated)	-2	-1	95	101	-3	nt	nt	nt
CCOC(=O)c1ccccc1NC(=S)N1CCCCC1	-1	0	99	101	-1	nt	nt	nt
CCN(CC)C(=O)CSc1nc(C)cc(-c2cccs2)c1C#N	1	-2	99	99	-1	nt	nt	nt
Cc1ccnc(NC(=O)C2(c3cccs3)CCOCC2)c1	0	-3	107	145*	0	1.0*[inhibitor]	-29	2.0*
Cc1n[nH]c(=S)n1/N=C/c1ccc(OCc2ccc(Cl)cc2)cc1	-6	-3	93	96	-5	nt	nt	nt
CC1CCC2C(=O)N(c3ccc(NC4CCN(Cc5ccccc5)CC4)c([N+](=O)[O-])c3)C(=O)C2C1 (configuration not stated)	-8	3	106	70*[inhibitor]	0	117	16	103
Cc1ccc2nc(Cl)c(C3CC(c4cccs4)=NN3C(=O)CCCC(=O)O)cc2c1 (configuration not stated)	-2	-5	93	98	-1	nt	nt	nt
Cc1nnc(SCc2ccccc2CSc2nnc(C)s2)s1	0	-4	113	130*	-3	106	7	107
O=C(c1ccc(=O)oc1)N1CCN(C(c2ccccc2)c2ccccc2)CC1	2	-2	100	102	-2	nt	nt	nt
O=C(CSc1nnc(CNc2ccc(F)cc2)o1)N1CCCc2ccccc21	1	2	100	101	-3	nt	nt	nt
CS(=O)(=O)N1N=C(c2cccs2)CC1c1ccc(F)cc1 (configuration not stated)	-7	-1	22*[inhibitor]	81	0	91	-19	93
C/C=C/c1ccc(OCC(O)CNCC(c2ccc(OC)cc2)N(C)C)c(OC)c1 (configuration not stated)	19	0	146*	111	-3	120	7	101
Cc1ccc(OCCn2ccnc2)c([N+](=O)[O-])c1	21	-2	136*	108	-3	101	5	102
C[N+]1(CCn2ccc3ccccc32)CCCCC1	-12	-1	90	100	-3	nt	nt	nt
Cc1cccc(CN2CCC(C(=O)Nc3cccc(-c4cccc(F)c4)c3)CC2)n1	-1	-2	109	100	0	nt	nt	nt
Cc1sc2nc(CN3CCCCC3)nc(N3CCN(C(=O)c4ccco4)CC3)c2c1C	9	-2	104	101	-3	nt	nt	nt
N#CC(Cc1cccc(CC(C#N)(c2ccccc2)c2ccccc2)c1)(c1ccccc1)c1ccccc1	8	0	104	102	-3	nt	nt	nt
CNC(=S)N/N=C/c1ccccc1Cl	0	-4	108	142*	-4	102	-1	102
CSc1cccc(NC(=S)NCCCN2CCN(c3ccc(F)cc3)CC2)c1	18	-2	142*	115	-2	134	9	103
CC1CCCC(NC(=O)CSc2nnnn2C)C1C (configuration not stated)	-23	1	-8.0*[inhibitor]	0.0*[inhibitor]	-2	102	6	105
SMILES	MEKK2 mut-MEK5	VIM-2 inhibitor	MEKK2 WT-MEK5	MEKK3 PB1 HTS	IMP-1 inhibitor	MEKK2wt confirm	MEKK2mut-MEK5	MEKK3-MEK5 inh
CCn1c(CNC(=O)c2cccs2)nnc1SCC(=O)Nc1ccc(Cl)cc1	0	-1	110	128*	-3	97	-5	95
Cn1nc(C(C)(C)C)c([N+](=O)[O-])c1C(=O)N1CCOCC1	-1	0	101	102	-2	nt	nt	nt
Cc1ccc(-c2nc(NC(=O)CSc3ccc4ccccc4n3)ns2)cc1	-4	-3	92	105	-3	nt	nt	nt
Nc1ccc(CN2CCCCCC2)cc1	13	-1	136*	116	-4	41	-20	81
Cc1[nH]c2ccccc2c1C(=O)COc1ccccc1	1	-3	118	142*	-3	102	3	101
Cc1cc(C)c(C#N)c(OCc2ccc(Cl)nc2)n1	-2	0	103	101	-2	nt	nt	nt
CCOc1ccc(Nc2c3ccccc3nc3ccccc23)cc1	30	9.6*	149*	104	-3	136	19	107
COc1cccc(C2=CC(c3cc(OC)ccc3OC)n3nnnc3N2)c1 (configuration not stated)	nt	0	nt	nt	1	nt	nt	nt
CCCCCc1ccc(OCCC[n+]2ccccc2)c(CCCCC)c1	19	0	145*	96	1	146	30	104
O=C(NCC(=O)N(CC1CCCO1)C(C(=O)NC1CCCCC1)c1cccnc1)c1cccs1 (configuration not stated)	3	-1	123	131*	-3	103	6	106
CCCC(=O)Nc1ccc2nc(SCC(=O)Nc3ccc(N4CCOCC4)c(Cl)c3)sc2c1	nt	-2	nt	nt	-2	nt	nt	nt
O=C(CNCCc1ccc(Cl)cc1)Nc1ccc(C(=O)N2CCCCC2)cc1	7	-4	111	102	-2	nt	nt	nt
Cc1ccccc1C(=O)c1cccn1CC(=O)NCc1ccccc1	4	1	105	108	-1	nt	nt	nt
CCC(C)NCCOCCOc1ccc(F)cc1 (configuration not stated)	-21	-2	3.0*[inhibitor]	2.0*[inhibitor]	-1	101	-3	99
CN(C)S(=O)(=O)c1cccc(NC(=O)c2cc(-c3cccs3)nn2-c2ccccc2)c1	0	-3	108	142*	-3	98	-1	106
CCC(C)NC(=O)Cc1cn(C)c2ccccc12 (configuration not stated)	-14	-1	3.0*[inhibitor]	3.0*[inhibitor]	-4	102	-12	96
COc1ccc(-c2csc3nc(-c4cccnc4)nc(Cl)c23)cc1OC	1	12*	105	145*	-3	105	10	109
Cn1nc(-c2ccc(Cl)cc2)c2cc(C(=O)NCCCN3CCOCC3)sc21	13	1	154*	112	-3	140	19	104
